Data as given in PubChem BioAssay AID492951 (Molecular Libraries Program, Specialized Chemistry Center, …, 2010).
Calls of active or inactive are those of the source.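 How the source made its calls: active means inhibition above 10%; inactive means the rest.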

target: Hexokinase-4 (Homo sapiens) (UniProt P35557); assay: human glucokinase inhibition, counter-screen for TbHK1 inhibitor project, biochemical, recombinant hGlck (AID 492951); details: G6PDH-coupled NADH absorbance 340 nm, at 10 µM; active compounds read high
Outline: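 Test system: purified recombinant human glucokinase (HK4) with G6PDH coupling enzyme / Reagent: 20 mM glucose as reaction starter, plus 1 mM ATP / Timing: 10 min room-temperature compound-enzyme preincubation before glucose addition / Measured by: A340 of NADH / Repeats: three replicates per compound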

Chain of Hexokinase-4 (Homo sapiens) (P35557 whole entry, looked up): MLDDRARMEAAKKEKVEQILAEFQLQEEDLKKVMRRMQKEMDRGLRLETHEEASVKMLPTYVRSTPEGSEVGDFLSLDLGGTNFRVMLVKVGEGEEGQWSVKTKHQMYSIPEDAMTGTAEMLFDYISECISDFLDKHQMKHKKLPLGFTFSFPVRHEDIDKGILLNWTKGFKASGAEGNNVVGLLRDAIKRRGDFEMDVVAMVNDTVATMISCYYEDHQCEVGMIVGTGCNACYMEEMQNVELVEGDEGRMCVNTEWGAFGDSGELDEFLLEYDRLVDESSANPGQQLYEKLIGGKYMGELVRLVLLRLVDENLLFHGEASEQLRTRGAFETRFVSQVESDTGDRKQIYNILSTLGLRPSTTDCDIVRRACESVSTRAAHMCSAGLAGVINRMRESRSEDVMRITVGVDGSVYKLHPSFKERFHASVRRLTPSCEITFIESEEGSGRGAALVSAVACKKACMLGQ

Structure (SMILES)	inhibition	outcome
O=c1c2ccccc2sn1-c1ccc(Cl)cc1	35.6% (active)	
COc1ccc(-n2sc3ccccc3c2=O)cc1		inactive
O=c1c2cc(F)c(F)cc2sn1-c1ccccc1	16.9% (active)	
COc1ccc(NC(=O)Nc2ccccc2C(=O)O)cc1	5.1% (inactive)	
COc1ccc(C(=O)Nc2cc(Cl)ccc2C#N)cc1		inactive
CC(C)Cc1ccc(C(=O)Nc2cc(Cl)ccc2C(=O)O)cc1	19.5% (active)	
CC(C)(C)c1ccc(C(=O)Nc2cc(Cl)c(F)cc2C(=O)O)cc1		inactive
O=c1c(Br)csn1-c1ccc(Br)cc1	32.2% (active)	
COc1ccc(C(=O)NCC(=O)O)cc1	20.5% (active)	
O=c1c2cc([N+](=O)[O-])ccc2sn1-c1ccccc1	11.4% (active)	
COc1ccc(C(=O)NC(C(=O)O)c2ccccc2)cc1 (stereo unspecified)		inactive
COc1ccc(Nc2cc(Cl)ccc2C(=O)O)cc1		inactive
Cn1c2ccccc2c(=O)n1-c1ccccc1		inactive
OB1OCc2cc(C(F)(F)F)ccc21		inactive
COc1ccc(C(=O)N(C)c2cc(Cl)ccc2C(=O)O)cc1	6.7% (inactive)	
O=C(Cn1sc2ccccc2c1=O)Nc1cccc(C(F)(F)F)c1	9.3% (inactive)	
O=C(Nc1cc(Cl)ccc1C(=O)O)c1ccc(Cl)cc1		inactive
COc1ccc(C(=O)Nc2cccc(Cl)c2)cc1		inactive
O=C(Nc1cc(Cl)ccc1C(=O)O)c1ccc(-c2cccs2)cc1	30.3% (active)	
CC(C(=O)Nc1ccccc1)n1sc2ccccc2c1=O (stereo unspecified)	9.6% (inactive)	
CC(=O)Nc1ccc2sn(-c3ccccc3)c(=O)c2c1	51.9% (active)	
